Reference: ChEMBL document CHEMBL1126768, “A mechanism-based inactivation study of neutral endopeptidase 24.11” (J Med Chem, 1993)

Assays:
[1] = target: T1, Neprilysin (Homo sapiens, UniProt P08473); assay: Inhibition constant determined for neutral endopeptidase (NEP)
Outline: (§1)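 Reversible inhibition of recombinant human NEP (0.5 μM final), tested with inactivator at 1–50 μM in 50 mM HEPES pH 7.4 plus 5% p-dioxane. DAGNPG substrate was used at 100 and 500 μM. NEP was added last and activity was read immediately by continuous fluorescence (ex 342, em 562 nm).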

[2] = target: T2, Angiotensin-converting enzyme (Rattus norvegicus, UniProt P47820); assay: Inhibition constant determined for angiotensin converting enzyme (ACE)
T2 sequence (P47820 whole entry): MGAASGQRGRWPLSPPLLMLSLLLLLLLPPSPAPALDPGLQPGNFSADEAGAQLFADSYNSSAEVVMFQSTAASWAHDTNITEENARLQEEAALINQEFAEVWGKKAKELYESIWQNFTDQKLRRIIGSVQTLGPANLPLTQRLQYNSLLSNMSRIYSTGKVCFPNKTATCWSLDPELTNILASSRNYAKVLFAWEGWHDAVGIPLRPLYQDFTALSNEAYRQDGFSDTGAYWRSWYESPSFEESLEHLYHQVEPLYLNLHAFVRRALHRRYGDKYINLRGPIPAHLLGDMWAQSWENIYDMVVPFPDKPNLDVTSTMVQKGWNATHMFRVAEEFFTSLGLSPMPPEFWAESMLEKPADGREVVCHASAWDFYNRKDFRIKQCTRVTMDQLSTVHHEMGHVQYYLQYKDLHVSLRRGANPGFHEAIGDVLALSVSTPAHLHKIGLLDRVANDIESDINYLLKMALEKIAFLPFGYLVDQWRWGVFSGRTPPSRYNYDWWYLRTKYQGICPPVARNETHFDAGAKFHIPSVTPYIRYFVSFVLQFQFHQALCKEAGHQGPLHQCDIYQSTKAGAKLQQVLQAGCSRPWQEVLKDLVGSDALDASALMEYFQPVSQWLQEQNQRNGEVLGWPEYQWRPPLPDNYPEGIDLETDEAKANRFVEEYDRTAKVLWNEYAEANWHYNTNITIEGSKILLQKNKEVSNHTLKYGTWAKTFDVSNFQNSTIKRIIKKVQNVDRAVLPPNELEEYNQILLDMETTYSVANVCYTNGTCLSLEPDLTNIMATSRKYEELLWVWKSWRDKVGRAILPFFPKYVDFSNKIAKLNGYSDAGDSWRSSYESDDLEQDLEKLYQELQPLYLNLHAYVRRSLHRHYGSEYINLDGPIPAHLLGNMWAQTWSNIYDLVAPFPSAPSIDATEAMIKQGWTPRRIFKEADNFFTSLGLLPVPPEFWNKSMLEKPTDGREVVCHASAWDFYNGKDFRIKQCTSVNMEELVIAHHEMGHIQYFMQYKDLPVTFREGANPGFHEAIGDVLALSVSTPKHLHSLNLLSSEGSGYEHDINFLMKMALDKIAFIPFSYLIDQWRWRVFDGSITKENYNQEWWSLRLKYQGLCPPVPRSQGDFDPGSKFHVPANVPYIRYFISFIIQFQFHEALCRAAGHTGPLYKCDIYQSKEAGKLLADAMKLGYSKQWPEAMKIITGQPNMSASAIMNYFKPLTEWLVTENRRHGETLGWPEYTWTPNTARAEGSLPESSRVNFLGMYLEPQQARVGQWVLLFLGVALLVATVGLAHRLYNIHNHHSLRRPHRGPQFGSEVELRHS

[3] = target: T1, Neprilysin; assay: Inhibition constant determined for Neutral endopeptidase (NEP); outline: as §1
[4] = target: T2, Angiotensin-converting enzyme; assay: Inhibition constant determined for Angiotensin I converting enzyme

T1 sequence (P08473 whole entry): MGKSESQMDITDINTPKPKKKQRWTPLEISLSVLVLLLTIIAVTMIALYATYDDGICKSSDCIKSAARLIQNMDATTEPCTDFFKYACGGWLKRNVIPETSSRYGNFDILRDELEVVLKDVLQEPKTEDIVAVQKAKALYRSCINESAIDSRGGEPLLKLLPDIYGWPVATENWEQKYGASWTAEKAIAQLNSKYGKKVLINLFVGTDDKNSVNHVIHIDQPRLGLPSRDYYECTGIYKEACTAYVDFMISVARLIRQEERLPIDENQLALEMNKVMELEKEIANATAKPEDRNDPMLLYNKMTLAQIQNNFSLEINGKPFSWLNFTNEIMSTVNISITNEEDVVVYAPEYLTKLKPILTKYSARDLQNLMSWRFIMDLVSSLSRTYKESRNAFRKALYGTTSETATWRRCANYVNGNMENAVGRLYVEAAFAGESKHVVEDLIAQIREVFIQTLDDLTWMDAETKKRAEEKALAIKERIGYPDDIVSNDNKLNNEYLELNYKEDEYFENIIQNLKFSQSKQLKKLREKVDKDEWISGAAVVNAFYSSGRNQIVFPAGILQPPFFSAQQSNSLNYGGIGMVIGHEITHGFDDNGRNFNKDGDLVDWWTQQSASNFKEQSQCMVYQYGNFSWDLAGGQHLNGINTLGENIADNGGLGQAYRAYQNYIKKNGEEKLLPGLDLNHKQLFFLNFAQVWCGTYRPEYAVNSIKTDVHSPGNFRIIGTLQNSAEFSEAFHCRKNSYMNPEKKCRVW

| Ki [1] | Ki [2] | Ki [3] | Ki [4] | Compound |
| --- | --- | --- | --- | --- |
| 14 µM | > 10000 µM | – | – | N#CCC(=O)CC(Cc1ccccc1)C(=O)NC(Cc1ccccc1)C(=O)O (centres undefined) |
| – | – | 17 µM | 65 µM | N#CCC(=O)NC(Cc1ccccc1)C(=O)NC(Cc1ccccc1)C(=O)O (centres undefined) |
